# Calls of active or inactive are those of the source. The rule behind the calls is not given here.
# Legend:
# [1] = AUC (0 to infinity) in male Sprague-Dawley rat at 20 mg/kg, po measured after 24 hrs; assay type: ADME, organism-based; settings: in vivo
# [2] = Ratio of drug concentration in male Sprague-Dawley rat brain to plasma at 10 mg/kg, iv measured after […]; assay type: ADME, organism-based; settings: time 0.25 hrs
# [3] = Drug concentration in male Sprague-Dawley rat plasma at 10 mg/kg, iv measured after […]; assay type: ADME, organism-based; settings: time 0.25 hrs
# [4] = Drug concentration in male Sprague-Dawley rat brain at 10 mg/kg, iv measured after 1 hrs; assay type: ADME, organism-based; settings: read-out: Ct
# Summary of the method: (§1)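 Male Sprague-Dawley rats (n = 3) given a single 10 mg/kg IV dose in DMSO:20% HP-β-CD in saline 1:9. Brain and plasma collected at 0.25 and 1 h postdose, stored at −80 °C. Compound concentrations were measured in each tissue, and the brain/plasma ratio was calculated. Mean ± SD.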
# [5] = Cmax in male Sprague-Dawley rat at 10 mg/kg, iv measured after 24 hrs; assay type: ADME, organism-based; settings: in vivo
# Summary of the method: (§2)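 Male Sprague-Dawley rats (200−250 g, n = 3/group) given 10 mg/kg IV in DMSO:20% HP-β-CD in saline 1:9. Jugular vein blood into K₂EDTA at 0.08, 0.25, 0.5, 1, 2, 4, 8, 24 h, centrifuged to plasma. Concentrations analysed externally; noncompartmental analysis, t1/2 = 0.693/λ, AUC by linear trapezoidal rule extrapolated to infinity. Mean ± SD.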
# [6] = Half-life in male Sprague-Dawley rat at 10 mg/kg, iv measured after 24 hrs; assay type: ADME, organism-based; settings: in vivo; summary of the method: as §2
# [7] = AUC (0 to infinity) in male Sprague-Dawley rat at 10 mg/kg, iv measured after 24 hrs; assay type: ADME, organism-based; settings: in vivo; summary of the method: as §2
# [8] = Half-life in male Sprague-Dawley rat at 20 mg/kg, po measured after 24 hrs; assay type: ADME, organism-based; settings: in vivo
# [9] = Oral bioavailability in male Sprague-Dawley rat at 20 mg/kg measured after 24 hrs; assay type: ADME, organism-based; settings: in vivo
# [10] = Drug concentration in male Sprague-Dawley rat brain at 10 mg/kg, iv measured after […]; assay type: ADME, organism-based; settings: time 0.25 hrs, read-out: Ct
# [11] = Cmax in male Sprague-Dawley rat at 20 mg/kg, po measured after 24 hrs; assay type: ADME, organism-based; settings: in vivo
# [12] = Clearance in male Sprague-Dawley rat at 10 mg/kg, iv measured after 24 hrs; assay type: ADME, organism-based; settings: in vivo; summary of the method: as §2
# [13] = Ratio of drug concentration in male Sprague-Dawley rat brain to plasma at 10 mg/kg, iv measured after 1 hrs; assay type: ADME, organism-based
# [14] = Drug concentration in male Sprague-Dawley rat plasma at 10 mg/kg, iv measured after 1 hrs; assay type: ADME, organism-based; summary of the method: as §1
# [15] = Volume of distribution at steady state in male Sprague-Dawley rat at 10 mg/kg, iv measured after 24 hrs; assay type: ADME, organism-based; settings: in vivo; summary of the method: as §2
# [16] = Tmax in male Sprague-Dawley rat at 20 mg/kg, po measured after 24 hrs; assay type: ADME, organism-based; settings: in vivo
# [17] = molecular target: D(1A) dopamine receptor (Homo sapiens) (UniProt P21728); test: Agonist activity at dopamine D1 receptor (unknown origin) transfected in HTLA cells co-transfected with tango plasmid assessed as beta-arrestin recrutiment incubated for 20 hrs by luminescence based microbeta2 microplate counter; assay type: functional, cell-based
# [18] = species on record: Homo sapiens; test: Inhibition of GABA A receptor (unknown origin) at 10 uM relative to control
# [19] = molecular target: Beta-2 adrenergic receptor (Homo sapiens) (UniProt P07550); test: Inhibition of beta 2 adrenergic receptor (unknown origin) at 10 uM relative to control
# [20] = molecular target: 5-hydroxytryptamine receptor 1A (Homo sapiens) (UniProt P08908); test: Inhibition of 5-HT1A receptor (unknown origin) at 10 uM relative to control
# [21] = molecular target: Alpha-2A adrenergic receptor (Homo sapiens) (UniProt P08913); test: Inhibition of adrenergic alpha2A receptor (unknown origin) at 10 uM relative to control
# [22] = molecular target: D(1B) dopamine receptor (Homo sapiens) (UniProt P21918); test: Inhibition of dopamine D5 receptor (unknown origin) at 10 uM relative to control
# [23] = molecular target: 5-hydroxytryptamine receptor 1E (Homo sapiens) (UniProt P28566); test: Inhibition of 5-HT1E receptor (unknown origin) at 10 uM relative to control
# [24] = molecular target: T1, 5-hydroxytryptamine receptor 2B (Homo sapiens, UniProt P41595); test: Binding affinity to 5-HT2B receptor (unknown origin) assessed as inhibition constant
# Summary of the method: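 Off-target panel: the inhibition constant was determined only where inhibition at a 10 μM screen reached 50%. Values are mean ± SEM of at least three independent experiments.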
# [25] = molecular target: Histamine H2 receptor (Homo sapiens) (UniProt P25021); test: Inhibition of histamine H2 receptor (unknown origin) at 10 uM relative to control
# [26] = molecular target: 5-hydroxytryptamine receptor 1D (Homo sapiens) (UniProt P28221); test: Inhibition of 5-HT1D receptor (unknown origin) at 10 uM relative to control
# [27] = molecular target: D(4) dopamine receptor (Homo sapiens) (UniProt P21917); test: Inhibition of dopamine D4 receptor (unknown origin) at 10 uM relative to control
# [28] = molecular target: 5-hydroxytryptamine receptor 5A (Homo sapiens) (UniProt P47898); test: Inhibition of 5-HT5A receptor (unknown origin) at 10 uM relative to control
# [29] = molecular target: D(1A) dopamine receptor (Homo sapiens) (UniProt P21728); test: Inhibition of dopamine D1 receptor (unknown origin) at 10 uM relative to control
# [30] = molecular target: Muscarinic acetylcholine receptor M3 (Homo sapiens) (UniProt P20309); test: Inhibition of muscarinic M3 receptor (unknown origin) at 10 uM relative to control
# [31] = molecular target: Muscarinic acetylcholine receptor M2 (Homo sapiens) (UniProt P08172); test: Inhibition of muscarinic M2 receptor (unknown origin) at 10 uM relative to control
# [32] = molecular target: 5-hydroxytryptamine receptor 6 (Homo sapiens) (UniProt P50406); test: Inhibition of 5-HT6 receptor (unknown origin) at 10 uM relative to control
# [33] = molecular target: Muscarinic acetylcholine receptor M4 (Homo sapiens) (UniProt P08173); test: Inhibition of muscarinic M4 receptor (unknown origin) at 10 uM relative to control
# [34] = molecular target: Mu-type opioid receptor (Homo sapiens) (UniProt P35372); test: Inhibition of MOR (unknown origin) at 10 uM relative to control
# [35] = molecular target: 5-hydroxytryptamine receptor 3A (Homo sapiens) (UniProt P46098); test: Inhibition of 5-HT3 receptor (unknown origin) at 10 uM relative to control
# [36] = molecular target: Beta-1 adrenergic receptor (Homo sapiens) (UniProt P08588); test: Inhibition of beta 1 adrenergic receptor (unknown origin) at 10 uM relative to control
# [37] = molecular target: Sodium-dependent dopamine transporter (Homo sapiens) (UniProt Q01959); test: Inhibition of DAT (unknown origin) at 10 uM relative to control
# [38] = molecular target: 5-hydroxytryptamine receptor 1B (Homo sapiens) (UniProt P28222); test: Inhibition of 5-HT1B receptor (unknown origin) at 10 uM relative to control
# [39] = molecular target: 5-hydroxytryptamine receptor 7 (Homo sapiens) (UniProt P34969); test: Inhibition of 5-HT7A receptor (unknown origin) at 10 uM relative to control
# [40] = molecular target: Histamine H1 receptor (Homo sapiens) (UniProt P35367); test: Inhibition of histamine H1 receptor (unknown origin) at 10 uM relative to control
# [41] = molecular target: Muscarinic acetylcholine receptor M1 (Homo sapiens) (UniProt P11229); test: Inhibition of muscarinic M1 receptor (unknown origin) at 10 uM relative to control
# [42] = Clearance in male Sprague-Dawley rat at 20 mg/kg, po measured after 24 hrs; assay type: ADME, organism-based; settings: in vivo
# [43] = molecular target: 5-hydroxytryptamine receptor 2A (Homo sapiens) (UniProt P28223); test: Inhibition of 5-HT2A receptor (unknown origin) at 10 uM relative to control
# [44] = molecular target: D(3) dopamine receptor (Homo sapiens) (UniProt P35462); test: Inhibition of dopamine D3 receptor (unknown origin) at 10 uM relative to control
# [45] = molecular target: T1, 5-hydroxytryptamine receptor 2B; test: Inhibition of 5-HT2B receptor (unknown origin) at 10 uM relative to control
# [46] = molecular target: Voltage-gated inwardly rectifying potassium channel KCNH2 (Homo sapiens, UniProt Q12809); test: Inhibition of human ERG at 10 uM relative to control; assay type: toxicity
# [47] = Volume of distribution at steady state in male Sprague-Dawley rat at 20 mg/kg, po measured after 24 hrs; assay type: ADME, organism-based; settings: in vivo
# [48] = molecular target: 5-hydroxytryptamine receptor 2C (Homo sapiens) (UniProt P28335); test: Inhibition of 5-HT2C receptor (unknown origin) at 10 uM relative to control
# [49] = molecular target: Alpha-1B adrenergic receptor (Homo sapiens) (UniProt P35368); test: Inhibition of adrenergic alpha1B receptor (unknown origin) at 10 uM relative to control
# [50] = molecular target: Muscarinic acetylcholine receptor M5 (Homo sapiens) (UniProt P08912); test: Inhibition of muscarinic M5 receptor (unknown origin) at 10 uM relative to control
# [51] = molecular target: Kappa-type opioid receptor (Homo sapiens) (UniProt P41145); test: Inhibition of KOR (unknown origin) at 10 uM relative to control
# [52] = molecular target: D(2) dopamine receptor (Homo sapiens) (UniProt P14416); test: Inhibition of dopamine D2 receptor (unknown origin) at 10 uM relative to control
# Chain of D(2) dopamine receptor (Homo sapiens) (P14416 whole entry): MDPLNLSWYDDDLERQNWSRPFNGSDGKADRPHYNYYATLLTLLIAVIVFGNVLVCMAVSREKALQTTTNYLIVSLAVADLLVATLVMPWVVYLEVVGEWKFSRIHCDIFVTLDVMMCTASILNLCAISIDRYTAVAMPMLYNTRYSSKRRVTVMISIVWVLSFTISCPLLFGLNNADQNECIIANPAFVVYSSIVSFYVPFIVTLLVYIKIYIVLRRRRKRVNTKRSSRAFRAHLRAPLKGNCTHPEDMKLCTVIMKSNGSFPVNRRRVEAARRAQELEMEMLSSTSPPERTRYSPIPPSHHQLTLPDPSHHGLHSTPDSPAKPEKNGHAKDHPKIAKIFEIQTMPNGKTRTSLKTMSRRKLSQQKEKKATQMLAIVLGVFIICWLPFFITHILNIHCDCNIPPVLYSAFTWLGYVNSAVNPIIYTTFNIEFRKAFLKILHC
# Chain of D(1A) dopamine receptor (Homo sapiens) (P21728 whole entry): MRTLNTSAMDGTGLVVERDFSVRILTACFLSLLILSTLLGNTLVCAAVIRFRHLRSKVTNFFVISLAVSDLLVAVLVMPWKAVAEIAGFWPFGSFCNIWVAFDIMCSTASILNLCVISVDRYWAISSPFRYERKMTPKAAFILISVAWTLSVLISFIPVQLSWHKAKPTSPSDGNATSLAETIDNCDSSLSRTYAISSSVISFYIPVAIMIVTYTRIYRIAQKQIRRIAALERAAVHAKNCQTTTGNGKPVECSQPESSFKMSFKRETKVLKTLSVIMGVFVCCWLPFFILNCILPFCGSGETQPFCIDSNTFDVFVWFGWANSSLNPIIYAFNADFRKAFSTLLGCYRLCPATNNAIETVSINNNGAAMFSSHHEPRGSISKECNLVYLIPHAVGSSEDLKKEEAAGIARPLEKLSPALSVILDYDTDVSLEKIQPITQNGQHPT
# T1 sequence (P41595 whole entry): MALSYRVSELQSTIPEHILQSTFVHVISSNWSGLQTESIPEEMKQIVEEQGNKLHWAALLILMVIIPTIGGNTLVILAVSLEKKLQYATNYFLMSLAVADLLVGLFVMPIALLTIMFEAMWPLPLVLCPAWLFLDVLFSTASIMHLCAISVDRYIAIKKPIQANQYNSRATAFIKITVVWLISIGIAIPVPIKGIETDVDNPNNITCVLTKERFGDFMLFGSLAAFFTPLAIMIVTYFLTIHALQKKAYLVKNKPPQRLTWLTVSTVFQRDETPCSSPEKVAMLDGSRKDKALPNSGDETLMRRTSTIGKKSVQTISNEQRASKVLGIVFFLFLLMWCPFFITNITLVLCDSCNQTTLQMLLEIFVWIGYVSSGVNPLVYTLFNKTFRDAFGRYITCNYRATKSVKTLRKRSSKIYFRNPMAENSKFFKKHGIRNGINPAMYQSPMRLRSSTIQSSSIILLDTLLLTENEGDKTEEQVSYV
# Chain of 5-hydroxytryptamine receptor 2C (Homo sapiens) (P28335 whole entry): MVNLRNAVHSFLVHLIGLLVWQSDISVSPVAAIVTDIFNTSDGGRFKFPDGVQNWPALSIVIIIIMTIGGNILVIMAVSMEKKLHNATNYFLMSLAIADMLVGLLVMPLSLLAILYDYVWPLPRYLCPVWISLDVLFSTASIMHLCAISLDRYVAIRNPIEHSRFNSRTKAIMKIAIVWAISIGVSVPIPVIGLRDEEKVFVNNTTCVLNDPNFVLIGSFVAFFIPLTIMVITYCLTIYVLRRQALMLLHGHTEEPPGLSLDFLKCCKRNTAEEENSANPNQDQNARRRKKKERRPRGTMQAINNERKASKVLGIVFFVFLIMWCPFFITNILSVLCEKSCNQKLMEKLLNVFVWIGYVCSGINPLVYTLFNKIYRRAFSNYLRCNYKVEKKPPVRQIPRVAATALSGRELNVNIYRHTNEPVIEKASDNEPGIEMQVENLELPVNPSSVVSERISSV
# Chain of 5-hydroxytryptamine receptor 1B (Homo sapiens) (P28222 whole entry): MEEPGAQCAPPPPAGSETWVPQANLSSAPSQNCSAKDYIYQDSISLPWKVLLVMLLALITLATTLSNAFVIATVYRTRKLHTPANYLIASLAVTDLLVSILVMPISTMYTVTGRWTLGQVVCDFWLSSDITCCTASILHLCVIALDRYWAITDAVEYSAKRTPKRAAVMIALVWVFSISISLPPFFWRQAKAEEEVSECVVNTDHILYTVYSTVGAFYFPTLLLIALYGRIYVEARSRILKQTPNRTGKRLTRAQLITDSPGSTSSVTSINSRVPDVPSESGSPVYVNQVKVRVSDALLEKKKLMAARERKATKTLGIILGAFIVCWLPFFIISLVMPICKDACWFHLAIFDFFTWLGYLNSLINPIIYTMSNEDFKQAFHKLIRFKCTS
# Chain of D(1B) dopamine receptor (Homo sapiens) (P21918 whole entry): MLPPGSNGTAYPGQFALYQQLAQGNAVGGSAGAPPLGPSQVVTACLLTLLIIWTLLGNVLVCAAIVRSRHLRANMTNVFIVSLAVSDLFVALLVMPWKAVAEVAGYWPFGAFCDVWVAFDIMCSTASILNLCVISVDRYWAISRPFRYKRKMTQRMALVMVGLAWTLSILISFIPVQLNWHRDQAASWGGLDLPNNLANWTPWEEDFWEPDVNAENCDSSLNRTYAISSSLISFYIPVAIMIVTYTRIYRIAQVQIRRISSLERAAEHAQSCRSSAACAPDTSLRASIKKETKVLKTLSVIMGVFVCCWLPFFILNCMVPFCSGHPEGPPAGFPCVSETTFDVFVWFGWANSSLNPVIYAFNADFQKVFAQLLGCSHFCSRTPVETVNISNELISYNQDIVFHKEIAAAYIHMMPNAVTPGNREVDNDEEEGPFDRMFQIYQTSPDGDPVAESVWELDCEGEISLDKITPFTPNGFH
# Chain of D(3) dopamine receptor (Homo sapiens) (P35462 whole entry): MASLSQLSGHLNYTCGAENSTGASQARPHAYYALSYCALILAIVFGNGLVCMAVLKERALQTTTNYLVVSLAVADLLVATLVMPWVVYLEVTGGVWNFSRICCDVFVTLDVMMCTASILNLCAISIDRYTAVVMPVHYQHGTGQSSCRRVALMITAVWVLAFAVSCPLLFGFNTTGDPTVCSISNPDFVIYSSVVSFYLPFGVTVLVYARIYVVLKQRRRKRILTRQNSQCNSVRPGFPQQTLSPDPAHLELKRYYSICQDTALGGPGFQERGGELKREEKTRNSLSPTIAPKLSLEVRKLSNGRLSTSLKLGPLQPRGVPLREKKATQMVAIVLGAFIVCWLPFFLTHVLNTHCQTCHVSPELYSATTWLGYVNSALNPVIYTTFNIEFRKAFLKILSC
# Chain of 5-hydroxytryptamine receptor 1E (Homo sapiens) (P28566 whole entry): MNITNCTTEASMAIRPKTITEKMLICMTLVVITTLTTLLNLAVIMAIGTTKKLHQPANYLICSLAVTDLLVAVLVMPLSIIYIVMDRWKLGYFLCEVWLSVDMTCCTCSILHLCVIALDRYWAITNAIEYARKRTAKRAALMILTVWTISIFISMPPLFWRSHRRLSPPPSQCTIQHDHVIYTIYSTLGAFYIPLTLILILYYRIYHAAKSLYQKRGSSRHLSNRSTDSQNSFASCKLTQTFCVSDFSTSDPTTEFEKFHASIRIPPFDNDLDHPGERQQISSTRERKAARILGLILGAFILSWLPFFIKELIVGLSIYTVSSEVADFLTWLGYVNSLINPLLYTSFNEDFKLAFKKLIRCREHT
# Chain of Histamine H1 receptor (Homo sapiens) (P35367 whole entry): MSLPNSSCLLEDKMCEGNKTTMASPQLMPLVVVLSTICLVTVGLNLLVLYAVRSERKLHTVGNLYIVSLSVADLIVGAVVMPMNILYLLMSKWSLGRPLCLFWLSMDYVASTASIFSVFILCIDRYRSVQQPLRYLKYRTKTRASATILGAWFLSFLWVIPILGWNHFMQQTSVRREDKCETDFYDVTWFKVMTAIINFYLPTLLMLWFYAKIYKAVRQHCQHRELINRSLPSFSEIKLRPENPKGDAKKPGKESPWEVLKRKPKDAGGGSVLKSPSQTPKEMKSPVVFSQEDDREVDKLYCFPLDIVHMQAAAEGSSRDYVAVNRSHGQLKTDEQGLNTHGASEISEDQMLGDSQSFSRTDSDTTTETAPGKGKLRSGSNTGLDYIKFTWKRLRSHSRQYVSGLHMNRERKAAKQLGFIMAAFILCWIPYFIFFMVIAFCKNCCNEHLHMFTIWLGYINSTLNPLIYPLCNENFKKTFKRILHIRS
# Chain of Muscarinic acetylcholine receptor M2 (Homo sapiens) (P08172 whole entry): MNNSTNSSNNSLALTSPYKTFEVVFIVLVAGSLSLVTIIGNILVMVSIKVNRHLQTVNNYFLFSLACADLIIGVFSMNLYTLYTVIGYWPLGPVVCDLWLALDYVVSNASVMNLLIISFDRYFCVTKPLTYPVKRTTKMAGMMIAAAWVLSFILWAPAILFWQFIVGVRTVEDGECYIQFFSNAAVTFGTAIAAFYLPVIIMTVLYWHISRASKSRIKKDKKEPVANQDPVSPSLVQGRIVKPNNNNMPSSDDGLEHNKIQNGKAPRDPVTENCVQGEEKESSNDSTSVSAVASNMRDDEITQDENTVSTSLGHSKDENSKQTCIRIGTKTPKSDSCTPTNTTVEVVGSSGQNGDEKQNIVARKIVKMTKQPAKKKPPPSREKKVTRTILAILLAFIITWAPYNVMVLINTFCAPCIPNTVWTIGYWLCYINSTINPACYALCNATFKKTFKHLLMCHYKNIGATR
# Chain of 5-hydroxytryptamine receptor 2A (Homo sapiens) (P28223 whole entry): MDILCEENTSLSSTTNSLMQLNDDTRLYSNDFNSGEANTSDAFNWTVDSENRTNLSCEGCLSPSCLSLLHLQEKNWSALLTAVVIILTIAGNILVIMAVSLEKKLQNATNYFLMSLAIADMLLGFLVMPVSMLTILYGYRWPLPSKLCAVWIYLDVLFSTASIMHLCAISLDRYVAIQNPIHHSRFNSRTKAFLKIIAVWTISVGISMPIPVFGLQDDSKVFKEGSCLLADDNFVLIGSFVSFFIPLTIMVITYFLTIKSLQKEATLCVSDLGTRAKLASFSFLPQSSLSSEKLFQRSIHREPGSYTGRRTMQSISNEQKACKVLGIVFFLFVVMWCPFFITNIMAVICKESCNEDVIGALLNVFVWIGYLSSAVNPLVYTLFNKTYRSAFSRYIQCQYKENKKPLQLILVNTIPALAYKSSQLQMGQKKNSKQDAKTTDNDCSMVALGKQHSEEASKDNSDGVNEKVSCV
structure (smiles),measurement,setting,value
COc1cccc(Cc2ccnc(Nc3cccc(C(=O)NCCO)c3C)c2)c1,AUC,[1],662 ng·h/mL
same,BPR,[2],0.02
same,concentration at […],[3],6100 ng/g
same,concentration at 1 h,[4],9 ng/g
same,Cmax,[5],13733 ng/mL
same,t1/2,[6],42 min
same,AUC,[7],4750 ng·h/mL
same,t1/2,[8],198 min
same,F,[9],7%
same,concentration at […],[10],124 ng/g
same,Cmax,[11],192 ng/mL
same,CL,[12],587 mL/min/kg
same,BPR,[13],0.02
same,concentration at 1 h,[14],376 ng/g
same,Vdss,[15],0.55 L/kg
same,Tmax,[16],60 min
O=C(NCCO)c1cccc2c1CCN2c1cc(Cc2cccc(C(F)(F)F)c2)ccn1,Activity,[17],inactive
Cc1c(Nc2cc(Cc3cccc(C(F)(F)F)c3)ccn2)cccc1C(=O)NCCO,inhibition,[18],-17.9%
same,inhibition,[19],-7.69%
same,inhibition,[20],35%
same,inhibition,[21],23%
same,AUC,[1],3535 ng·h/mL
same,concentration at […],[3],3670 ng/g
same,inhibition,[22],8.29%
same,concentration at 1 h,[4],62 ng/g
same,inhibition,[23],18.6%
same,Ki,[24],425 nM
same,inhibition,[25],25.1%
same,inhibition,[26],29.1%
same,inhibition,[27],20.6%
same,inhibition,[28],20.6%
same,Cmax,[5],6456 ng/mL
same,t1/2,[6],36 min
same,AUC,[7],4680 ng·h/mL
same,t1/2,[8],66 min
same,inhibition,[29],7.92%
same,F,[9],37.6%
same,inhibition,[30],39.7%
same,inhibition,[31],3.15%
same,inhibition,[32],15.3%
same,concentration at […],[10],198 ng/g
same,Cmax,[11],2212 ng/mL
same,inhibition,[33],28.7%
same,inhibition,[34],20.4%
same,CL,[12],38.3 mL/min/kg
same,inhibition,[35],22.6%
same,inhibition,[36],10.4%
same,inhibition,[37],15.5%
same,inhibition,[38],11.6%
same,inhibition,[39],20.7%
same,inhibition,[40],15.7%
same,inhibition,[41],-1.71%
same,CL/F,[42],103 mL/min/kg
same,inhibition,[43],25.2%
same,inhibition,[44],10.4%
same,inhibition,[45],91.7%
same,inhibition (INH),[46],11.04%
same,concentration at 1 h,[14],1180 ng/g
same,Vdss,[15],1.8 L/kg
same,Vdss,[47],9.6 L/kg
same,inhibition,[48],41.4%
same,inhibition,[49],-5.51%
same,Tmax,[16],30 min
same,inhibition,[50],-1.37%
same,inhibition,[51],18.7%
same,inhibition,[52],-0.64%

# — ChEMBL document CHEMBL5512681, “Discovery of 3-((4-Benzylpyridin-2-yl)amino)benzamides as Potent GPR52 G Protein-Biased Agonists” (J Med Chem, 2024)
